Calls of active or inactive are those of the source. No cut-off for these calls is given here.
Experiments:
[1] = biological target: Neutral ceramidase (Homo sapiens) (UniProt Q9NR71); experiment: Activity of human recombinant neutral ceramidase assessed as hydrolysis at 20 uM after 60 mins by TLC-based fluorescence imaging; set-up: scale not given: the % may be the effect or the level left
Outline: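 Recombinant human nCDase at 20 ng/mL final, with substrate at 20 µM final, in 200 mM sodium acetate pH 7.0, 200 mM NaCl, 0.1% Triton X-100. Incubated 60 min at 37 °C. Stopped with chloroform/methanol 2:1 and centrifuged 2 min at 10,000 rpm; organic layer run on TLC. Percent hydrolysis from imaged fluorescence of product versus substrate; mean ± SD, n=3.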

[2] = biological target: T1, Acid ceramidase (Homo sapiens) (UniProt Q13510); experiment: Activity of human recombinant acid ceramidase expressed in baculovirus infected Sf9 cells assessed as hydrolysis at 160 uM after 150 mins by TLC-based fluorescence imaging in presence of DP-24a
T1 sequence (whole entry): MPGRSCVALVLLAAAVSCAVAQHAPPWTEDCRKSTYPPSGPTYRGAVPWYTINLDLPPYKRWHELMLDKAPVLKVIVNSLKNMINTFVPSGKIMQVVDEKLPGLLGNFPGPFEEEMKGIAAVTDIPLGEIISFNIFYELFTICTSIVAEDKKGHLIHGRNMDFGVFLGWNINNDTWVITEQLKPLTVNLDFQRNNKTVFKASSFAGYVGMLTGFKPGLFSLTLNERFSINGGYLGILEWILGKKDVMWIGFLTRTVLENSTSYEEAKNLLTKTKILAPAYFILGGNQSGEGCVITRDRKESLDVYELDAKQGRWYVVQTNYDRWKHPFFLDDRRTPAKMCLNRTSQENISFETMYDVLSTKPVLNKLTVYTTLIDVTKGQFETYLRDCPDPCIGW
Outline: (§1)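 Inhibition runs used 30 µg/mL aCDase with inhibitor at 50 µM, in pH 4.5 sodium acetate buffer with 200 mM NaCl and 0.1% Triton X-100. Substrate set per compound at 80, 55 or 160 µM; DMSO <5%. Incubated 150 min at 37 °C, then extracted and run on TLC with fluorescence imaging. Activity expressed relative to an inhibitor-free control; mean ± SD of three experiments, with significance by p value.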

[3] = biological target: T1, Acid ceramidase (Homo sapiens); experiment: Activity of human recombinant acid ceramidase expressed in baculovirus infected Sf9 cells assessed as hydrolysis at 160 uM after 150 mins by TLC-based fluorescence imaging in presence of B-13; outline: as §1
[4] = biological target: T1, Acid ceramidase (Homo sapiens); experiment: Activity of human recombinant acid ceramidase expressed in baculovirus infected Sf9 cells assessed as hydrolysis at 20 uM after 150 mins by TLC-based fluorescence imaging; set-up: scale not given: the % may be the effect or the level left
Outline: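 Micellar assay with insect-cell-expressed human aCDase in 200 mM sodium acetate pH 4.5, 200 mM NaCl, 0.1% Triton X-100. Substrate at 20 µM final, 150 min at 37 °C. Quenched with chloroform/methanol 2:1, organic layer separated on silica TLC. Spots imaged at ex 550/em 600 nm (Nile Red) or ex 430/em 550 nm (NBD). Percent cleavage taken from cleaved/(cleaved+uncleaved) fluorescence; mean ± SD, n=3.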

[5] = biological target: T1, Acid ceramidase (Homo sapiens); experiment: Activity of human recombinant acid ceramidase expressed in baculovirus infected Sf9 cells assessed as hydrolysis at 80 uM after 150 mins by TLC-based fluorescence imaging in presence of DP-24a; outline: as §1
[6] = biological target: T1, Acid ceramidase (Homo sapiens); experiment: Activity of human recombinant acid ceramidase expressed in baculovirus infected Sf9 cells assessed as hydrolysis at 80 uM after 150 mins by TLC-based fluorescence imaging in presence of B-13; outline: as §1
[7] = tested on: Tachypleus tridentatus; experiment: Activity of japanese horseshoe crab acid ceramidase after 30 mins by TLC-based fluorescence imaging
[8] = biological target: T1, Acid ceramidase (Homo sapiens); experiment: Activity of human recombinant acid ceramidase expressed in baculovirus infected Sf9 cells assessed as hydrolysis at 55 uM after 150 mins by TLC-based fluorescence imaging in presence of DP-24a; outline: as §1
[9] = biological target: T1, Acid ceramidase (Homo sapiens); experiment: Activity of human recombinant acid ceramidase expressed in baculovirus infected Sf9 cells assessed as hydrolysis at 55 uM after 150 mins by TLC-based fluorescence imaging in presence of B-13; outline: as §1

Chain of Neutral ceramidase (Homo sapiens) (Q9NR71 whole entry): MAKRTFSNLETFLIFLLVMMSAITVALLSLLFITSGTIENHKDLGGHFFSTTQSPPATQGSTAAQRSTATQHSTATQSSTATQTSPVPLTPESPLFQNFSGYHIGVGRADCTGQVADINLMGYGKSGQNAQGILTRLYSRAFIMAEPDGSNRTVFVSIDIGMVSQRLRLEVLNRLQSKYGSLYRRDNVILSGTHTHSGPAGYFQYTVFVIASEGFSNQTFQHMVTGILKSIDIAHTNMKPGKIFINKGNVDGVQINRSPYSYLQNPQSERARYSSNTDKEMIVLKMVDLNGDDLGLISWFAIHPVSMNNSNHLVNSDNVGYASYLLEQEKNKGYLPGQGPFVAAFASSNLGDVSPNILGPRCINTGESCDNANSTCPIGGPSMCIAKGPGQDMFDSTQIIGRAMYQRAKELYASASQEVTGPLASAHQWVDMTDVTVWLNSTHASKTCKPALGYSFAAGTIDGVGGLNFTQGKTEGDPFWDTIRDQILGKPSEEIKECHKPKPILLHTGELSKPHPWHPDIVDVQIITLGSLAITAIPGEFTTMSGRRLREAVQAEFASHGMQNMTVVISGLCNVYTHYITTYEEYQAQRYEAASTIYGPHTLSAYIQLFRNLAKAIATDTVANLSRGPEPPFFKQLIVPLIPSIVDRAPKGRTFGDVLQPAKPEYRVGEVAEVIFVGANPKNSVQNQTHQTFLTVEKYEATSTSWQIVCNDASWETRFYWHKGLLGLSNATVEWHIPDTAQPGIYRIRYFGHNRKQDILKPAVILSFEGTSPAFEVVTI

Activity [1] | Activity [2] | Activity [3] | Activity [4] | Activity [5] | Activity [6] | Km [7] | Vmax [7] | Activity [8] | Activity [9] | Compound
6.2% | inactive | inactive | 5.6% |  |  |  |  |  |  | CCCCCCCCCCCCCCCC(=O)N[C@@H](CO)[C@H](O)/C=C/CCCCCCCCCNc1ccc([N+](=O)[O-])c2nonc12
3.3% |  |  | 6.1% | inactive | inactive |  |  |  |  | CCCCCCCCCCCCC/C=C/[C@@H](O)[C@H](CO)NC(=O)CCCCCCCCCCCOc1ccc2c(=O)cc3oc4cc(N(CC)CC)ccc4nc-3c2c1
9.9% |  |  | 9.9% | inactive | inactive | 59 µM | 0.8 pmol/min |  |  | CCCCCCCCCCCCC/C=C/[C@@H](O)[C@H](CO)NC(=O)CCCCCCCCCCCNc1ccc([N+](=O)[O-])c2nonc12
3.9% |  |  | 6.3% |  |  |  |  | inactive | inactive | CCCCCCCCCCCCCCCC(=O)N[C@@H](CO)[C@H](O)/C=C/CCCCCCCCCOc1ccc2c(=O)cc3oc4cc(N(CC)CC)ccc4nc-3c2c1
